ChEMBL document CHEMBL5230168, “Design, synthesis, and biological evaluation of new arjunolic acid derivatives as anticancer agents” (RSC Med Chem, 2023)
Calls of active or inactive are those of the source. The rule behind the calls is not given here.

Key:
[1] = Toxicity in Balb/c mouse assessed as occasional writhing at 0.01 to 10 mg/kg, ip measured upto 24 hrs by Irwin test; type: organism-based; conditions: in vivo, dose 0.01-10 mg/kg
Method in brief: (§1)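 Irwin primary observation in female Balb/c mice aged 7–8 weeks, 3 per group. Single i.p. doses of 0.01, 0.1, 1, 5, 10, 50 and 100 mg kg−1 in 0.2% HPMC in saline; vehicle controls observed in parallel, non-blind. Standardized grid including rectal temperature and pupil diameter scored at 15, 30, 60, 120 and 180 min and 24 h, with continuous watch over 0–15 min.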

[2] = Toxicity in Balb/c mouse assessed as abnormal gait with rolling at 50 to 100 mg/kg, ip measured upto 24 hrs by Irwin test; type: organism-based; conditions: in vivo, dose 50-100 mg/kg; method in brief: as §1
[3] = Toxicity in Balb/c mouse assessed as decreased reactivity to touch at 50 to 100 mg/kg, ip measured upto 24 hrs by Irwin test; type: organism-based; conditions: in vivo, dose 50-100 mg/kg; method in brief: as §1
PANC-1 [4] = test: Induction of apoptosis in human PANC-1 cells assessed as necrotic cells at 1.88 uM incubated for 24 hrs by Annexin V-FITC/PI staining based flow cytometric analysis (reference value: 3.9%); type: functional
Method in brief: (§2)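 PANC-1 seeded at 2 × 10^5 cells/well, grown 24 h, then treated 24 h. PI added just before flow cytometry. Quadrant percentages given as mean ± SD of three experiments. Untreated control.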

[5] = Toxicity in Balb/c mouse assessed as decreased fear/startle at 50 to 100 mg/kg, ip measured upto 24 hrs by Irwin test; type: organism-based; conditions: in vivo, dose 50-100 mg/kg; method in brief: as §1
NCI-H2170 = test: Cytotoxicity against human NCI-H2170 cells assessed as inhibition of cell growth incubated for 72 hrs by MTT assay; type: functional, cell-based; conditions: NCI-H2170, 72 h
Method in brief: (§3)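 Cells seeded per well (HT-29 4500, PANC-1 4000, SK-MEL-28 3200, A375 1200, A549 2500, H2170 and BJ 10 000) and left 24 h. They were then exposed to increasing concentrations for 72 h and incubated 1 h with MTT 0.5 mg mL−1. Formazan was dissolved in DMSO and absorbance read at 550 nm. IC50 from three independent experiments. Final DMSO ≤0.5%.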

PANC-1 [6] = test: Induction of apoptosis in human PANC-1 cells assessed as chromatin condensation at 0.47 to 2.82 uM incubated for 24 hrs by Hoechst 33342 staining based fluorescence microscopic analysis; type: functional, cell-based; conditions: dose 0.47-2.82 µM
Method in brief: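 PANC-1 at 6500 cells/well, pre-incubated 24 h, then treated for 24 h. Washed with PBS and stained with Hoechst 33342 (1 μg mL−1 in PBS) 10 min at 37 °C in the dark. Nuclear morphology imaged by high-content fluorescence microscopy with a DAPI filter. Untreated cells as control.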

PANC-1 [7] = test: Induction of apoptosis in human PANC-1 cells assessed as late apoptotic cells at […] incubated for 24 hrs by Annexin V-FITC/PI staining based flow cytometric analysis (reference value: 1.1%); type: functional; method in brief: as §2
SK-MEL-28 = test: Cytotoxicity against human SK-MEL-28 cells assessed as inhibition of cell growth incubated for 72 hrs by MTT assay; type: functional, cell-based; conditions: SK-MEL-28, 72 h; method in brief: as §3
PANC-1 [8] = test: Cytotoxicity against human PANC-1 cells assessed as inhibition of cell growth incubated for 72 hrs by MTT assay; type: functional, cell-based; conditions: PANC-1, 72 h; method in brief: as §3
[9] = Toxicity in Balb/c mouse assessed as decrease in activity at 50 to 100 mg/kg, ip measured upto 24 hrs by Irwin test; type: organism-based; conditions: in vivo, dose 50-100 mg/kg; method in brief: as §1
PANC-1 [10] = test: Induction of apoptosis in human PANC-1 cells assessed as early apoptotic cells at 0.94 uM incubated for 24 hrs by Annexin V-FITC/PI staining based flow cytometric analysis (reference value: 5.2%); type: functional; method in brief: as §2
PANC-1 [11] = test: Induction of cell cycle arrest in human PANC-1 cells assessed as accumulation of cells at G0/G1 phase incubated for 24 hrs by PI staining based flow cytometric analysis; type: functional; conditions: dose 0.47-2.82 µM
[12] = Toxicity in Balb/c mouse assessed as loss of traction indication of muscle weakness at 50 to 100 mg/kg, ip measured upto 24 hrs by Irwin test; type: organism-based; conditions: in vivo, dose 50-100 mg/kg; method in brief: as §1
PANC-1 [13] = test: Induction of apoptosis in human PANC-1 cells assessed as early apoptotic cells at 1.88 uM incubated for 24 hrs by Annexin V-FITC/PI staining based flow cytometric analysis (reference value: 5.2%); type: functional; method in brief: as §2
PANC-1 [14] = test: Synergistic cytotoxicity against human PANC-1 cells assessed as combination index at 0.94 uM incubated for 72 hrs in the presence of 47 uM gemcitabine by MTT assay; type: functional
[15] = Toxicity in Balb/c mouse assessed as decrease of abdominal muscle tone at 50 to 100 mg/kg, ip measured upto 24 hrs by Irwin test; type: organism-based; conditions: in vivo, dose 50-100 mg/kg; method in brief: as §1
[16] = Toxicity in Balb/c mouse assessed as transient observation of sole sign at 0.01 to 10 mg/kg, ip measured upto 24 hrs by Irwin test; type: organism-based; conditions: in vivo, dose 0.01-10 mg/kg; method in brief: as §1
PANC-1 [17] = test: Induction of apoptosis in human PANC-1 cells assessed as early apoptotic cells at […] incubated for 24 hrs by Annexin V-FITC/PI staining based flow cytometric analysis (reference value: 5.2%); type: functional; method in brief: as §2
PANC-1 [18] = test: Induction of cell cycle arrest in human PANC-1 cells assessed as decrease in S phase cells at 1.88 uM incubated for 24 hrs by PI staining based flow cytometric analysis (Rvb= 19.8 %); type: functional; design: scale not given: the % may be the effect or the level left
PANC-1 [19] = test: Induction of apoptosis in human PANC-1 cells assessed as viable cells at 0.94 uM incubated for 24 hrs by Annexin V-FITC/PI staining based flow cytometric analysis (reference value: 89.8%); type: functional; conditions: read-out: Activity; method in brief: as §2
PANC-1 [20] = test: Induction of apoptosis in human PANC-1 cells assessed as necrotic cells at 2.82 uM incubated for 24 hrs by Annexin V-FITC/PI staining based flow cytometric analysis (reference value: 3.9%); type: functional; method in brief: as §2
PANC-1 [21] = test: Induction of apoptosis in human PANC-1 cells assessed as late apoptotic cells at 1.88 uM incubated for 24 hrs by Annexin V-FITC/PI staining based flow cytometric analysis (reference value: 1.1%); type: functional; method in brief: as §2
PANC-1 [22] = test: Synergistic cytotoxicity against human PANC-1 cells assessed as combination index at 0.12 uM incubated for 72 hrs in the presence of 6 uM gemcitabine by MTT assay; type: functional
PANC-1 [23] = test: Synergistic cytotoxicity against human PANC-1 cells assessed as combination index at 1.88 uM incubated for 72 hrs in the presence of 94 uM gemcitabine by MTT assay; type: functional
PANC-1 [24] = test: Induction of cell cycle arrest in human PANC-1 cells assessed as accumulation of cells at G0/G1 phase at 1.88 uM incubated for 24 hrs by PI staining based flow cytometric analysis (Rvb= 51.8 %); type: functional
PANC-1 [25] = test: Induction of apoptosis in human PANC-1 cells assessed as necrotic cells at 0.94 uM incubated for 24 hrs by Annexin V-FITC/PI staining based flow cytometric analysis (reference value: 3.9%); type: functional; method in brief: as §2
PANC-1 [26] = test: Synergistic cytotoxicity against human PANC-1 cells assessed as combination index at 0.47 uM incubated for 72 hrs in the presence of 23.5 uM gemcitabine by MTT assay; type: functional
A549 = test: Cytotoxicity against human A549 cells assessed as inhibition of cell growth incubated for 72 hrs by MTT assay; type: functional, cell-based; conditions: A549, 72 h; method in brief: as §3

CCOC(=O)[C@]12CCC(C)(C)C[C@H]1C1=CC[C@@H]3[C@@]4(C)C(C=O)=C[C@@](C)(CO)[C@@H]4CC[C@@]3(C)[C@]1(C)CC2
Activity [1]: Non-Toxic | Activity [2]: Toxic | Activity [3]: Toxic | Activity (PANC-1 [4]): 3.1% | Activity [5]: Toxic | IC50 (NCI-H2170): 1330 nM | Activity (PANC-1 [6]): inactive | Activity (PANC-1 [7]): 1.1% | IC50 (SK-MEL-28): 580 nM | IC50 (PANC-1 [8]): 470 nM | Activity [9]: Toxic | Activity (PANC-1 [10]): 5.7% | Activity (PANC-1 [11]): Dose-Dependent Effect | Activity [12]: Toxic | Activity (PANC-1 [13]): 7.5% | CI (PANC-1 [14]): 0.86 | Activity [15]: Toxic | Activity [16]: Non-Toxic | Activity (PANC-1 [17]): 4.9% | Activity (PANC-1 [18]): 3.7% | viability at 0.94 µM (PANC-1 [19]): 90.4% | Activity (PANC-1 [20]): 2% | Activity (PANC-1 [21]): 2.2% | CI (PANC-1 [22]): 0.93 | CI (PANC-1 [23]): 0.79 | Activity (PANC-1 [24]): 70.2% | Activity (PANC-1 [25]): 2.6% | CI (PANC-1 [26]): 0.98 | IC50 (A549): 830 nM
